Source: PubChem BioAssay
Calb FLC – affects C. albicans growth with fluconazole. hit rate 0.57% among 300,000. AID 1979. C. albicans CaCi-2 (fluconazole-resistant clinical isolate) + fluconazole, Alamar Blue growth, 48 h. growth inhibition, % (no concentration beside the values);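 active = growth inhibition above about 58% in most replicates, limit read from the data, passing the limit was not always enough; inconclusive = exactly half the replicates above a set limit; inactive = most replicates below a set limit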;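 note: all wells also contain fluconazole at 8 µg/ml as a sub-toxic cotreatment; 0% = median of DMSO wells and 100% = median of geldanamycin control wells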
CSC inhib – blocks cancer stem cells. cancer stem cell-like cells viability, luminescence. inhibition, % at 7.5 µM. hit rate 1.1% among 300,000. AID 2717; in the data active = inhibition above about 75%; inconclusive = no clear call, values can overlap the other calls; tested in HMLE shEcad cells
H9c2 TAG inh – reduces triacylglycerol accumulation in H9c2 cells | Nile Red lipid (TAG) fluorescence; cells loaded with 200 µM oleic acid | inhibition, % at 12.5 µM | hit rate 0.66% among 230,000 | AID 651582;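 active = pattern-corrected inhibition of lipid staining of at least 50% with the nuclear-stain viability signal not falling by more than 50%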;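 note: 0% = DMSO wells and 100% = triacsin C control wells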
T cruzi inh – T. cruzi replication inhibition; T. cruzi beta-gal in NIH3T3, luminescence, 90 h; inhibition, % (no concentration beside the values); hit rate 1.4% among 300,000;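 active = mean inhibition across valid replicates above about 55%, limit read from the data; inconclusive = mean below that limit but half or more replicates reach it; inactive = mean below it, under half of replicates reach it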;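 note: signal also drops with host cell toxicity which is not excluded here; 0% = plate median of DMSO wells and 100% = zero luminescence signal; higher percent means less beta-gal luminescence so fewer parasites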
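compound dosing = single 50 nL compound addition per well in DMSO | material = NIH/3T3 host cells with β-galactosidase reporter T. cruzi | input = 5,000 host fibroblasts per well | timing = ≥90 h infection period, 3 h prior cell attachment | read-out basis = percent inhibition of parasite-derived β-gal signal | detection = GalScreen β-gal luminescence, detergent lysis, 60 min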
Beta cell apopt – blocks beta cell apoptosis | hit rate 0.8% among 300,000 | INS-1E cytokine-induced death, ATP luminescence, 48 h; percent of positive-control rescue, neutral wells zero | protection from apoptosis, % (concentration not given with the values) | AID 435005;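 active = Every replicate reaches about 75%, or at least half do and their mean reaches it too, limit read from the data; inconclusive = At least half of replicates reach the limit but their mean does not; inactive = Under half of replicates reach the limit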;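 note: 0% = cytokine-treated negative control wells and 100% = positive control rescue; higher means more ATP so stronger rescue from cytokine killing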
A1 inh – inhibitors of the anti-apoptotic protein A1, read as caspase activation; MEF A1-2A-BIM cells, Caspase-Glo 3/7 luminescence, 3 h; percent of clofoctol response, vehicle zero; caspase activation, % (test concentration not listed); hit rate 0.066% among 330,000;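 active = over half of replicate activation scores above 10%, or exactly half above 10 with the replicate mean above 10; inconclusive = replicate mean below 10 yet half the replicates above 10; inactive = over half of replicates below 10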
* hit, by the source's call. In the library only some 3.1% were active in any assay of this set; here they are far more common.

What do the screens show for `COc1ccc(C2=Nn3c([n+](C)c4ccccc43)SC2)cc1`?
Calb FLC: 62.0; CSC inhib: -8.7; H9c2 TAG inh: 6.4; T cruzi inh: 70.0*; Beta cell apopt: 112.3*; A1 inh: -0.1

What do the screens show for `CCN(CC)c1ccc2c(cc1=O)[C@@H](NC)CCc1cc(OC)c(OC)c(OC)c1-2`?
Calb FLC: 35.4; CSC inhib: 55.9; T cruzi inh: 34.5; Beta cell apopt: 38.9; A1 inh: 0.7

Results for Clc1ccc(-c2c[n+](Cc3ccc(Cl)cc3Cl)c3n2CCCCC3)cc1 ?
Calb FLC: 0.8; CSC inhib: 9.0; H9c2 TAG inh: 10.5; T cruzi inh: 14.9; Beta cell apopt: 51.6; A1 inh: 0.4

Results for Cc1cccc(C)c1NC(=S)N/N=C/c1ccc(OCCC(C)C)cc1 ?
Calb FLC: -0.6; CSC inhib: 11.8; T cruzi inh: 62.6*; A1 inh: -0.5

How did CCCCC[C@H]1CN(C2CCCCC2)C(=O)[C@@H]1CC(=O)NCc1ccccc1 do in these assays?
Calb FLC: 2.8; CSC inhib: -3.2; H9c2 TAG inh: 27.8; T cruzi inh: 15.0; Beta cell apopt: 4.1; A1 inh: 0.8

Results for O=[N+]([O-])c1ccc(N/N=C/c2ccc(O)c(O)c2O)c(S(=O)(=O)N2CCOCC2)c1 ?
Calb FLC: 99.9*; T cruzi inh: 11.1

What do the screens show for `CCN(CC(=O)NCCc1ccccc1)S(=O)(=O)c1ccc(Br)cc1`?
Calb FLC: 2.9; T cruzi inh: 7.2; A1 inh: 1.0

Results for Cc1ccc(C(=O)NCCCNC(=O)c2ccco2)cc1C ?
Calb FLC: 2.9; CSC inhib: -5.1; T cruzi inh: 16.1; A1 inh: 0.0

What do the screens show for `Cc1cc(C)c2sc(NC(=O)c3ccc([N+](=O)[O-])o3)nc2c1`?
Calb FLC: 4.4; CSC inhib: 92.2*; H9c2 TAG inh: 56.8*; T cruzi inh: 59.3*; Beta cell apopt: 2.7; A1 inh: -0.5

What do the screens show for `O=C(Nc1cccnc1)c1ccc([N+](=O)[O-])o1`?
Calb FLC: 7.2; CSC inhib: 54.1; T cruzi inh: 19.2; Beta cell apopt: -32.3; A1 inh: -0.1

Results for CC(C)c1ccc2c(c1)CCC1C(C)(CN)CCCC21C (stereo not given) ?
Calb FLC: 86.8*; CSC inhib: 116.4*; T cruzi inh: 8.7; Beta cell apopt: 63.4; A1 inh: 1.0

Results for CC(C)(C)c1ccc(C(=O)NC(=S)NNC(=O)c2cccs2)cc1 ?
Calb FLC: 2.2; CSC inhib: 37.7; T cruzi inh: 55.7*; Beta cell apopt: 1.2; A1 inh: 1.1

What do the screens show for `CC(C)(C)C(=O)Nc1ccc(S(=O)(=O)N2CCC(c3nc4ccccc4[nH]3)CC2)cc1`?
Calb FLC: -0.4; CSC inhib: 6.8; H9c2 TAG inh: 17.6; T cruzi inh: -22.1; Beta cell apopt: 11.9; A1 inh: -0.3

Results for Cc1cnc(C(=O)Nc2cccc3cccnc23)cn1 ?
Calb FLC: 0.1; H9c2 TAG inh: -27.8; T cruzi inh: 65.7*

How did Cc1ccc(OCC(=O)NC2CCCC(C)C2C)c([N+](=O)[O-])n1 (stereo not given) do in these assays?
CSC inhib: -20.4; H9c2 TAG inh: 3.8; Beta cell apopt: -11.2; A1 inh: 0.0

Results for COc1ccc2nc(N3CCCCC3)c(/C=C3\SC(=S)NC3=O)cc2c1 ?
Calb FLC: -3.6; CSC inhib: 121.0*; H9c2 TAG inh: -3.0; T cruzi inh: -5.3; Beta cell apopt: 18.2; A1 inh: -0.1

What do the screens show for `C=CS(=O)(=O)c1ccc(Oc2ccc(S(=O)(=O)C=C)cc2)cc1`?
Calb FLC: 15.1; CSC inhib: -9.8; T cruzi inh: 50.6; Beta cell apopt: 106.3*; A1 inh: 0.4

How did O=C(CN1C(=O)c2cccc([N+](=O)[O-])c2C1=O)OCC(=O)N1CCCCC1 do in these assays?
Calb FLC: -6.4; CSC inhib: 6.0; H9c2 TAG inh: 1.0; T cruzi inh: -11.6; Beta cell apopt: 2.6; A1 inh: -0.5

How did Cc1cc(C)c2[nH]c(=O)c(CN(Cc3cccs3)C(=S)NCc3ccco3)cc2c1 do in these assays?
Calb FLC: -6.0; CSC inhib: 87.7*; T cruzi inh: 15.5; Beta cell apopt: 6.7; A1 inh: -0.3

Results for CC(Sc1nnc2c(n1)[nH]c1ccccc12)C(=O)N(C)C1CCCCC1 (stereo not given) ?
Calb FLC: -1.5; CSC inhib: 9.8; T cruzi inh: 2.9; Beta cell apopt: 100.4*; A1 inh: -0.8

What do the screens show for `Cc1noc(C)c1COc1ccc(C(=O)OC(C)C(=O)Nc2ccc(N3CCOCC3)cc2)cc1` (stereo not given)?
Calb FLC: -4.0; CSC inhib: 6.8; H9c2 TAG inh: 33.0; T cruzi inh: -3.1; Beta cell apopt: 0.7; A1 inh: 5.8*

What do the screens show for `CCCN(CCC)S(=O)(=O)c1ccc(NC(=O)c2cc(C(=O)OC)cc([N+](=O)[O-])c2)cc1`?
Calb FLC: 34.8; CSC inhib: 15.8; H9c2 TAG inh: 18.4; T cruzi inh: 74.1*; Beta cell apopt: -8.1; A1 inh: -1.0

How did COc1ccc(-c2cc(C(F)F)n3ncc(C(=O)N4CCCCC4)c3n2)cc1 do in these assays?
Calb FLC: -7.7; CSC inhib: 3.7; H9c2 TAG inh: 35.9; T cruzi inh: 89.3*; Beta cell apopt: -1.4; A1 inh: 0.4

How did COC(=O)c1ccc2c(c1)NC(=O)c1ccccc1S2 do in these assays?
Calb FLC: 0.6; CSC inhib: -21.1; T cruzi inh: -14.2; Beta cell apopt: -6.7; A1 inh: -0.5

What do the screens show for `C=CCn1c(N)c(C(=O)Nc2cccc(C)c2)c2nc3ccccc3nc21`?
Calb FLC: 14.3; CSC inhib: 25.0; H9c2 TAG inh: 48.9; T cruzi inh: 46.5; Beta cell apopt: -1.5; A1 inh: 0.2

Results for Cc1ccc(C(=O)Cc2ccccc2)c(O)c1 ?
H9c2 TAG inh: 3.2

What do the screens show for `O=C(Nc1sc2c(c1C(=O)O)CCCCC2)c1ccco1`?
Calb FLC: 25.1; CSC inhib: 28.6; T cruzi inh: -44.1; Beta cell apopt: 0.5; A1 inh: -7.0

What do the screens show for `COc1cccc(-c2nc(N3CCC(C)CC3)c3ccccc3n2)c1O`?
Calb FLC: -5.2; CSC inhib: -2.8; H9c2 TAG inh: 39.9; T cruzi inh: 43.9; Beta cell apopt: 12.3; A1 inh: inconclusive

What do the screens show for `COc1ccccc1CCNC(=O)C1CCC(=O)N(Cc2ccccc2OC)C1` (stereo not given)?
Calb FLC: -1.3; CSC inhib: -1.7; H9c2 TAG inh: 2.5; T cruzi inh: 8.3; Beta cell apopt: 38.4; A1 inh: 0.3

Results for CS(=O)c1nc(-c2ccc(Br)cc2)cc(-c2ccccc2)c1C#N (stereo not given) ?
Calb FLC: 31.8; CSC inhib: 75.1*; T cruzi inh: 14.7; Beta cell apopt: 11.7; A1 inh: 0.1
